One may read the ED50 as the dose that gives a 50% effect, or the effect in half of the subjects. Lower therefore signals greater potency.

Converted amounts (≈) assume the structure as drawn.

Data on seven compounds can be found in ChEMBL document CHEMBL1124366, “Synthesis and biological properties of N63-carboxamides of teicoplanin antibiotics. Structure-activity relationships” (J Med Chem, 1989).

Common to all, as to format: functional
One assay deals with Escherichia coli. Put plainly: In vitro minimum inhibitory concentration against Escherichia coli SKF 12140.
Assay [1] concerns Streptococcus pyogenes. Put plainly: Subcutaneously administration into mice infected with Streptococcus pyogenes C 203. The note with it: sc. The gist of the method:
(§1)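 Mice (five per treatment group, five groups) infected intraperitoneally with about 10⁵ cells of Strep. pyogenes C 203, about 100× the LD50. ED50 (mg/kg) was calculated from the percentage of mice surviving at each dose on day 7.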

The next assay concerns Pseudomonas aeruginosa. Put plainly: In vitro minimum inhibitory concentration against Pseudomonas aeruginosa ATCC 10145.
In assay [2] the test system is Staphylococcus epidermidis. Put plainly: In vitro minimum inhibitory concentration against Staphylococcus epidermis ATCC 12228.
Another assay has as its system Staphylococcus aureus. Put plainly: In vitro minimum inhibitory concentration against Staphylococcus aureus Tour.
Another assay has as its system Streptococcus pneumoniae. Put plainly: In vitro minimum inhibitory concentration against Streptococcus pneumoniae UC41.
Assay [3] deals with Streptococcus pyogenes. Put plainly: In vitro minimum inhibitory concentration against Streptococcus pyogenes C 203.
The test system of a further assay is Enterococcus faecalis. Put plainly: In vitro minimum inhibitory concentration against Streptococcus faecalis ATCC 7080.
In a further assay the test system is Proteus vulgaris. Put plainly: In vitro minimum inhibitory concentration against Proteus vulgaris X 19 ATCC 881.
In assay [4] the test system is Streptococcus pyogenes. Put plainly: In vivo effective dose given perorally to mice infected with Streptococcus pyogenes C 203. The note with it: po. In a few lines:
as §1

Assay [5] relates to Staphylococcus haemolyticus. Put plainly: In vitro minimum inhibitory concentration against Staphylococcus hemolyticus 602 cell line. The note with it: strain 602.

As to `CCN(CC)CCCNC(=O)[C@H]1NC(=O)[C@H]2NC(=O)[C@H](NC(=O)[C@@H]3NC(=O)[C@H]4NC(=O)[C@@H](Cc5ccc(c(Cl)c5)Oc5cc3cc(c5O)Oc3ccc(cc3Cl)[C@H]2O)NC(=O)[C@H](N)c2ccc(O)c(c2)Oc2cc(O)cc4c2)c2ccc(O)c(c2)-c2c(O)cc(O)cc21`, the MIC was 8 µg/mL (≈ 6.1 µM) against Escherichia coli; 32 µg/mL (≈ 24.4 µM) against Pseudomonas aeruginosa; 0.03 µg/mL (≈ 0.0229 µM) in assay [2]; 0.12 µg/mL (≈ 0.0915 µM) in the assay on Staphylococcus aureus; 0.12 µg/mL (≈ 0.0915 µM) in the assay on Streptococcus pneumoniae; 0.06 µg/mL (≈ 0.0458 µM) with Streptococcus pyogenes [3]. The MIC against Enterococcus faecalis turned out to be 0.12 µg/mL (≈ 0.0915 µM); with Proteus vulgaris, 32 µg/mL (≈ 24.4 µM). The ED50 with Streptococcus pyogenes [1] came to 0.18 mg/kg.
Consider `N[C@H]1C(=O)N[C@@H]2Cc3ccc(c(Cl)c3)Oc3cc4cc(c3O)Oc3ccc(cc3Cl)[C@@H](O)[C@@H]3NC(=O)[C@H](NC(=O)[C@@H]4NC(=O)[C@@H](NC2=O)c2cc(O)cc(c2)Oc2cc1ccc2O)c1ccc(O)c(c1)-c1c(O)cc(O)cc1[C@@H](C(=O)NC1CN2CCC1CC2)NC3=O` (some centres not stated), for which the MIC against Escherichia coli is 8 µg/mL (≈ 6.12 µM); with Pseudomonas aeruginosa it was 32 µg/mL (≈ 24.5 µM); in assay [2], 0.06 µg/mL (≈ 0.0459 µM); with Staphylococcus aureus, 0.12 µg/mL (≈ 0.0918 µM); with Streptococcus pneumoniae, 0.06 µg/mL (≈ 0.0459 µM); against Streptococcus pyogenes [3], 0.06 µg/mL (≈ 0.0459 µM). Moreover, the values for the MIC with Enterococcus faecalis and with Proteus vulgaris were 0.12 µg/mL (≈ 0.0918 µM) and 64 µg/mL (≈ 49 µM), respectively. Further, the 50% effective dose (ED50) in the assay with Streptococcus pyogenes [1] was 0.46 mg/kg.
On to `N[C@H]1C(=O)N[C@@H]2Cc3ccc(c(Cl)c3)Oc3cc4cc(c3O)Oc3ccc(cc3Cl)[C@@H](O)[C@@H]3NC(=O)[C@H](NC(=O)[C@@H]4NC(=O)[C@@H](NC2=O)c2cc(O)cc(c2)Oc2cc1ccc2O)c1ccc(O)c(c1)-c1c(O)cc(O)cc1[C@@H](C(=O)NCCN1CCCC1)NC3=O`, for which the MIC in the assay on Escherichia coli came out at 8 µg/mL (≈ 6.18 µM); against Pseudomonas aeruginosa, 64 µg/mL (≈ 49.4 µM); in [2], 0.016 µg/mL (≈ 0.0124 µM); with Staphylococcus aureus, 0.06 µg/mL (≈ 0.0463 µM); in the assay with Streptococcus pneumoniae, 0.12 µg/mL (≈ 0.0927 µM); in the assay with Streptococcus pyogenes [3], 0.06 µg/mL (≈ 0.0463 µM). The MIC in the assay with Enterococcus faecalis turned out to be 0.12 µg/mL (≈ 0.0927 µM); against Proteus vulgaris, 64 µg/mL (≈ 49.4 µM). This compound also registered an ED50 in the assay with Streptococcus pyogenes [1] of 1.6 mg/kg.
For the compound `N[C@H]1C(=O)N[C@@H]2Cc3ccc(c(Cl)c3)Oc3cc4cc(c3O)Oc3ccc(cc3Cl)[C@@H](O)[C@@H]3NC(=O)[C@H](NC(=O)[C@@H]4NC(=O)[C@@H](NC2=O)c2cc(O)cc(c2)Oc2cc1ccc2O)c1ccc(O)c(c1)-c1c(O)cc(O)cc1[C@@H](C(=O)NCCCCCC(=O)N[C@@H]1[C@@H](O)[C@@H](O)[C@@H](CO)O[C@H]1O)NC3=O`, the MIC in the assay with Escherichia coli is 64 µg/mL (≈ 43.4 µM); with Pseudomonas aeruginosa it was more than 128 µg/mL; in assay [2] it was 0.06 µg/mL (≈ 0.0407 µM); with Staphylococcus aureus it was 0.12 µg/mL (≈ 0.0815 µM); against Streptococcus pneumoniae, 0.25 µg/mL (≈ 0.17 µM); in the assay with Streptococcus pyogenes [3] it was 0.12 µg/mL (≈ 0.0815 µM). In addition, the values for the MIC with Enterococcus faecalis and in the assay with Proteus vulgaris were 0.25 µg/mL (≈ 0.17 µM) and more than 128 µg/mL, respectively. Further, the 50% effect level in the assay with Streptococcus pyogenes [1] (ED50) was put at a dose of 2.9 mg/kg.
With `CCN1CCCC1CNC(=O)[C@H]1NC(=O)[C@H]2NC(=O)[C@H](NC(=O)[C@@H]3NC(=O)[C@H]4NC(=O)[C@@H](Cc5ccc(c(Cl)c5)Oc5cc3cc(c5O[C@@H]3O[C@@H](CO)[C@@H](O)[C@H](O)[C@@H]3NC(=O)CCCCCCC(C)C)Oc3ccc(cc3Cl)[C@H]2O[C@@H]2O[C@@H](CO)[C@@H](O)[C@H](O)[C@@H]2NC(C)=O)NC(=O)[C@H](N)c2ccc(O)c(c2)Oc2cc(O)cc4c2)c2ccc(O)c(c2)-c2c(O[C@H]3O[C@H](CO)[C@@H](O)[C@@H](O)[C@@H]3O)cc(O)cc21` (some centres not stated), the ED50 in the assay with Streptococcus pyogenes [4] amounted to 140 mg/kg; in the assay on Streptococcus pyogenes [1], 0.1 mg/kg. In addition, the MIC in assay [2] worked out at 0.06 µg/mL (≈ 0.0302 µM); in assay [5], 0.12 µg/mL (≈ 0.0603 µM); against Staphylococcus aureus it was 0.12 µg/mL (≈ 0.0603 µM); in the assay on Streptococcus pneumoniae it was 0.06 µg/mL (≈ 0.0302 µM); in the assay with Streptococcus pyogenes [3], 0.06 µg/mL (≈ 0.0302 µM); against Enterococcus faecalis, 0.12 µg/mL (≈ 0.0603 µM).
Regarding `CCCCN(CCCC)CCCNC(=O)[C@H]1NC(=O)[C@H]2NC(=O)[C@H](NC(=O)[C@@H]3NC(=O)[C@H]4NC(=O)[C@@H](Cc5ccc(c(Cl)c5)Oc5cc3cc(c5O)Oc3ccc(cc3Cl)[C@H]2O)NC(=O)[C@H](N)c2ccc(O)c(c2)Oc2cc(O)cc4c2)c2ccc(O)c(c2)-c2c(O)cc(O)cc21`, the MIC in the assay with Escherichia coli is 8 µg/mL (≈ 5.85 µM); in the assay with Pseudomonas aeruginosa it was 64 µg/mL (≈ 46.8 µM); in assay [2] it was 0.06 µg/mL (≈ 0.0439 µM); against Staphylococcus aureus, 0.12 µg/mL (≈ 0.0878 µM); in the assay on Streptococcus pneumoniae, 0.12 µg/mL (≈ 0.0878 µM); in the assay with Streptococcus pyogenes [3], 0.06 µg/mL (≈ 0.0439 µM). Further, the MIC against Enterococcus faecalis is 0.12 µg/mL (≈ 0.0878 µM); with Proteus vulgaris it was 32 µg/mL (≈ 23.4 µM). For the same compound, in the assay on Streptococcus pyogenes [1], the ED50 worked out at 0.72 mg/kg.
As for `CN1CCN(C(=O)[C@H]2NC(=O)[C@H]3NC(=O)[C@H](NC(=O)[C@@H]4NC(=O)[C@H]5NC(=O)[C@@H](Cc6ccc(c(Cl)c6)Oc6cc4cc(c6O)Oc4ccc(cc4Cl)[C@H]3O)NC(=O)[C@H](N)c3ccc(O)c(c3)Oc3cc(O)cc5c3)c3ccc(O)c(c3)-c3c(O)cc(O)cc32)CC1`, the MIC in the assay with Escherichia coli is 16 µg/mL (≈ 12.5 µM); in the assay on Pseudomonas aeruginosa, 32 µg/mL (≈ 25 µM); in [2] it was 0.03 µg/mL (≈ 0.0234 µM); against Staphylococcus aureus, 0.06 µg/mL (≈ 0.0468 µM); in the assay on Streptococcus pneumoniae, 0.12 µg/mL (≈ 0.0937 µM); against Streptococcus pyogenes [3], 0.12 µg/mL (≈ 0.0937 µM). In addition, the figures for the MIC with Enterococcus faecalis and against Proteus vulgaris were 0.12 µg/mL (≈ 0.0937 µM) and 64 µg/mL (≈ 50 µM), respectively. For the same compound, it took a dose of 0.95 mg/kg to reach the 50% effect level with Streptococcus pyogenes [1] (ED50).
